Assay results published in PMC9271465 (ESMO Open, 2022).

Experiment: phase I dose-escalation: plasma pharmacokinetics
Format: in vivo, patients
Conditions: for Cmax,ss / t1/2 / AUC0-24 h / Cmax: mean (%CV); for Tmax,ss / Tmax: median (range)
Summary of the method: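 Oral tablet, fasted, qd or b.i.d. (25–300 mg). Plasma sampled in cycle 0 after a single dose at pre-dose and 0.5–144 h. Under continuous dosing, sampled pre-dose on cycle 1 days 8 and 15, and on day 21 pre-dose to 24 h (b.i.d. to 12 h). Plasma stored at −80 °C. Noncompartmental analysis; arithmetic mean (%CV), Tmax median (range).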

[1] = multiple doses 21 days, 25 mg qd, n = 1
[2] = multiple doses 21 days, 50 mg qd, n = 3
[3] = multiple doses 21 days, 100 mg b.i.d., n = 3
[4] = multiple doses 21 days, 100 mg qd, n = 3
[5] = multiple doses 21 days, 200 mg qd, n = 3
[6] = multiple doses 21 days, 300 mg qd, n = 1
[7] = steady state after 21 days of multiple doses

SMILES: C=CC(=O)Nc1cc(Nc2ncc(Cl)c(Nc3ccccc3C(=O)C(=O)N(C)C)n2)c(OC)cc1N1CCN(C)CC1 [BPI-15086]
- dose dependence of Cmax and AUC0-t (25 to 300 mg, single dose and multiple doses): increased in a dose-dependent manner
- Cmax,ss [1]: 24.6 (NA) ng/ml
- Tmax,ss [1]: 2.88 (2.88-2.88) h
- Cmax,ss [2]: 48.5 (64.3) ng/ml
- Tmax,ss [2]: 2.08 (2.02-4.00) h
- t1/2 (multiple doses 21 days, 50 mg qd): 8.94 (NA) h
- Cmax,ss [3]: 240 (37.9) ng/ml
- Tmax,ss [3]: 2.98 (2.03-3.00) h
- t1/2 (multiple doses 21 days, 100 mg b.i.d.): 4.78 (NA) h
- Cmax,ss [4]: 84.6 (65.6) ng/ml
- Tmax,ss [4]: 3.00 (2.00-3.95) h
- Cmax,ss [5]: 209 (71.1) ng/ml
- Tmax,ss [5]: 2.02 (1.98-3.00) h
- t1/2 (multiple doses 21 days, 200 mg qd): 9.09 (1.51) h
- Cmax,ss [6]: 924 (NA) ng/ml
- Tmax,ss [6]: 2.02 (2.02-2.02) h
- t1/2 (multiple doses 21 days, 300 mg qd): 9.84 (NA) h
- AUC0-24 h (single dose, 25 mg qd, n = 1): 285 (NA) h × ng/ml
- Cmax (single dose, 25 mg qd, n = 1): 31.6 (NA) ng/ml
- t1/2 (single dose, 25 mg qd, n = 1): 12.2 (NA) h
- Tmax (single dose, 25 mg qd, n = 1): 1.97 (1.97-1.97) h
- AUC0-24 h (single dose, 50 mg qd, n = 3): 324 (47.7) h × ng/ml
- Cmax (single dose, 50 mg qd, n = 3): 31.3 (40.1) ng/ml
- t1/2 (single dose, 50 mg qd, n = 3): 13.4 (35.2) h
- Tmax (single dose, 50 mg qd, n = 3): 2.93 (2.02-4.05) h
- AUC0-24 h (single dose, 100 mg qd, n = 3): 580 (37.3) h × ng/ml
- Cmax (single dose, 100 mg qd, n = 3): 46.1 (34.7) ng/ml
- t1/2 (single dose, 100 mg qd, n = 3): 11.3 (23.3) h
- Tmax (single dose, 100 mg qd, n = 3): 3.00 (2.03-4.00) h
- AUC0-24 h (single dose, 200 mg qd, n = 7): 2630 (91.2) h × ng/ml
- Cmax (single dose, 200 mg qd, n = 7): 273 (97.8) ng/ml
- t1/2 (single dose, 200 mg qd, n = 7): 9.91 (15.5) h
- Tmax (single dose, 200 mg qd, n = 7): 4.02 (2.02-5.13) h
- AUC0-24 h (single dose, 300 mg qd, n = 3): 3860 (41.3) h × ng/ml
- Cmax (single dose, 300 mg qd, n = 3): 354 (29.5) ng/ml
- t1/2 (single dose, 300 mg qd, n = 3): 14.1 (58.6) h
- Tmax (single dose, 300 mg qd, n = 3): 4.00 (3.98-5.00) h
- mean apparent terminal elimination half-life (t1/2), range across doses (single dose, 25-300 mg): 9.91 to 14.1 h
- Median Tmax, range across doses (single dose, lowest to highest doses 25-300 mg): 1.97 to 4.02 h
- mean Vz/F, range across doses (steady state): 556 to 3830 L
- mean apparent oral clearance (CLss/F), range across doses (steady state): 49.3 to 166 L/h
- mean t1/2, range across doses (steady state): 4.78 to 9.84 h
- Cmax,ss, range across doses [7]: 24.6 to 924 ng/mL
- Tmax,ss, range across doses [7]: 2.02 to 3.00 h
